{
  "source": "ChEMBL document CHEMBL1132114",
  "about": "“Chemical syntheses and biological studies on dimeric chimeras of oxytocin and the V(2)-antagonist, d(CH(2))(5)[D-Ile(2), Ile(4)]arginine vasopressin” (J Med Chem, 1999)",
  "key": {"Rattus norvegicus [1]": {"tested_on": "Rattus norvegicus", "assay": "Excreted total Na+ in 0% water loaded rats after administration of the compound", "type": "functional", "in_short": "(§1)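 Conscious male Wistar rats fasted 16 h, given either no water load or tap water at 4% of body weight by stomach catheter; compound given subcutaneously at 50 nmol/kg right after loading. Rats kept in individual metabolic cages, urine collected over 5 h; total Na+ and K+ measured by flame spectrophotometry. Groups of 4–5 rats, 2–3 independent days; mean ± SEM.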"}, "Rattus norvegicus [2]": {"tested_on": "Rattus norvegicus", "assay": "Excreted total Na+ in 4% water loaded rats after administration of the compound", "type": "functional", "in_short": "as §1"}, "Rattus norvegicus [3]": {"tested_on": "Rattus norvegicus", "assay": "Volume of excreted urine in 5 h after administration in 0% water loaded rats", "type": "functional", "in_short": "(§2)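 Fasted (16 h) conscious male Wistar rats, without water load or loaded by stomach catheter with tap water at 4% of body weight, then dosed subcutaneously at 50 nmol/kg (saline control). Urine collected in individual metabolic cages and total volume recorded over 5 h. Groups of 4–5 rats, 2–3 independent days; mean ± SEM.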"}, "Rattus norvegicus [4]": {"tested_on": "Rattus norvegicus", "assay": "Volume of excreted urine in 5 hr after administration in 4% water loaded rats", "type": "functional", "in_short": "as §2"}, "Rattus norvegicus [5]": {"species_on_record": "Rattus norvegicus", "assay": "In vitro uterotonic activity was determined", "type": "functional", "in_short": "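Uterine preparations from Wistar rats estrogenized 24–48 h beforehand were tested in vitro without magnesium ions. Synthetic oxytocin served as standard. Single or cumulative dose–response curves were built, and activity was obtained by comparing threshold doses of standard and analogue. Averages of 3–5 experiments, in IU/mg.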"}, "Rattus norvegicus [6]": {"tested_on": "Rattus norvegicus", "assay": "In vivo uterotonic activity in rats", "type": "functional", "in_short": "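In vivo uterotonic test in Wistar rats estrogenized 24–48 h before the experiment, with compounds given intravenously. Synthetic oxytocin served as standard. Activity came from comparing threshold doses on dose–response curves. Averages of 3–5 experiments, in IU/mg.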"}, "Rattus norvegicus [7]": {"tested_on": "Rattus norvegicus", "assay": "In vivo pressor response in rats", "type": "functional", "in_short": "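Vasopressor test in phenoxybenzamine-treated male Wistar rats against a synthetic arginine vasopressin standard. Activity came from comparing threshold doses of standard and analogue on dose–response curves. Averages of 3–5 experiments.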"}, "Rattus norvegicus [8]": {"tested_on": "Rattus norvegicus", "assay": "In vivo antidiuretic in conscious rats", "type": "functional, Urine", "in_short": "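Modified Burn test in conscious male Wistar rats fasted 16 h and loaded orally by catheter with tap water (4% of body weight). Compounds or saline injected subcutaneously at 1–100 nmol/kg. Urine collected over 5 h in metabolic cages. Groups of 4–5 rats; each dose run in 2–3 independent experiments.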"}, "Rattus norvegicus [9]": {"species_on_record": "Rattus norvegicus", "assay": "diuresis half-time in 4% water loaded rats", "type": "functional, organism-based", "in_short": "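After a 16-h fast, conscious male Wistar rats received tap water at 4% of body weight by stomach catheter, then compound subcutaneously at 50 nmol/kg. Urine output followed every 15 min for 5 h in metabolic cages. Half-time taken as the time at which half the water load was excreted. Mean ± SEM.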"}, "Rattus norvegicus [10]": {"tested_on": "Rattus norvegicus", "assay": "Excreted total K+ in 0% water loaded rats after administration of the compound", "type": "functional, organism-based", "in_short": "as §1"}, "Rattus norvegicus [11]": {"tested_on": "Rattus norvegicus", "assay": "Excreted total K+ in 4% water loaded rats after administration of the compound", "type": "functional, organism-based", "in_short": "as §1"}, "Rattus norvegicus [12]": {"tested_on": "Rattus norvegicus", "assay": "Volume of excreted urine in 5 hr after administration in 0% water loaded rats", "type": "functional", "in_short": "as §2"}, "Rattus norvegicus [13]": {"tested_on": "Rattus norvegicus", "assay": "In vivo antidiuretic in anesth rats", "type": "functional, Urine"}},
  "data": [
    {"molecule": "CC[C@@H](C)[C@H]1NC(=O)CC2(CCCCC2)SSC[C@H](N)C(=O)N[C@@H](Cc2ccc(O)cc2)C(=O)N[C@@H]([C@@H](C)CC)C(=O)N[C@@H](CCC(N)=O)C(=O)N[C@@H](CC(N)=O)C(=O)N[C@H](C(=O)N2CCC[C@H]2C(=O)N[C@@H](CC(C)C)C(=O)NCC(N)=O)CSSC[C@@H](C(=O)N2CCC[C@H]2C(=O)N[C@@H](CCCN=C(N)N)C(=O)NCC(N)=O)NC(=O)[C@H](CC(N)=O)NC(=O)[C@H]([C@@H](C)CC)NC(=O)[C@H](Cc2ccccc2)NC1=O", "values": [
      {"measurement": "Na", "setting": "Rattus norvegicus [1]", "result": 762, "unit": "µmol"},
      {"measurement": "Na", "setting": "Rattus norvegicus [2]", "result": 375, "unit": "µmol"},
      {"measurement": "Volume of urine", "setting": "Rattus norvegicus [3]", "result": 9.4, "unit": "mL"},
      {"measurement": "Volume of urine", "setting": "Rattus norvegicus [4]", "result": 14.2, "unit": "mL"},
      {"measurement": "Uterotonic activity", "setting": "Rattus norvegicus [5]", "result": 0.22, "unit": "IU mg-1"},
      {"measurement": "Uterotonic activity", "setting": "Rattus norvegicus [6]", "result": 1.1, "unit": "IU mg-1"},
      {"measurement": "Pressor response", "setting": "Rattus norvegicus [7]", "result": 0, "unit": "IU mg-1"}
    ]},
    {"molecule": "CC[C@H](C)[C@@H]1NC(=O)[C@H](Cc2ccc(O)cc2)NC(=O)[C@@H](N)CSSC[C@@H](C(=O)N2CCC[C@H]2C(=O)N[C@@H](CC(C)C)C(=O)NCC(N)=O)NC(=O)[C@H](CC(N)=O)NC(=O)[C@H](CCC(N)=O)NC(=O)[C@H]([C@@H](C)CC)NC(=O)[C@H](Cc2ccc(O)cc2)NC(=O)[C@@H](N)CSSC[C@@H](C(=O)N2CCC[C@H]2C(=O)N[C@@H](CC(C)C)C(=O)NCC(N)=O)NC(=O)[C@H](CC(N)=O)NC(=O)[C@H](CCC(N)=O)NC1=O", "note": "[OXYTOCIN DIMER]", "values": [
      {"measurement": "Antidiuretic activity", "setting": "Rattus norvegicus [8]", "result": "~10", "unit": "%"},
      {"measurement": "Na", "setting": "Rattus norvegicus [2]", "result": 1150, "unit": "µmol"},
      {"measurement": "Volume of urine", "setting": "Rattus norvegicus [4]", "result": 6.4, "unit": "mL"},
      {"measurement": "Uterotonic activity", "setting": "Rattus norvegicus [5]", "result": 1.37, "unit": "IU mg-1"},
      {"measurement": "Uterotonic activity", "setting": "Rattus norvegicus [6]", "result": 13.8, "unit": "IU mg-1"},
      {"measurement": "Pressor response", "setting": "Rattus norvegicus [7]", "result": 0.5, "unit": "IU mg-1"}
    ]},
    {"molecule": "CC[C@@H](C)[C@H]1NC(=O)CC2(CCCCC2)SSC[C@@H](C(=O)N2CCC[C@H]2C(=O)N[C@@H](CC(C)C)C(=O)NCC(N)=O)NC(=O)[C@H](CC(N)=O)NC(=O)[C@H](CCC(N)=O)NC(=O)[C@H]([C@@H](C)CC)NC(=O)[C@H](Cc2ccc(O)cc2)NC(=O)[C@@H](N)CSSC[C@@H](C(=O)N2CCC[C@H]2C(=O)N[C@@H](CCCN=C(N)N)C(=O)NCC(N)=O)NC(=O)[C@H](CC(N)=O)NC(=O)[C@H]([C@@H](C)CC)NC(=O)[C@H](Cc2ccccc2)NC1=O", "values": [
      {"measurement": "Na", "setting": "Rattus norvegicus [1]", "result": 358, "unit": "µmol"},
      {"measurement": "Na", "setting": "Rattus norvegicus [2]", "result": 480, "unit": "µmol"},
      {"measurement": "Volume of urine", "setting": "Rattus norvegicus [3]", "result": 6.3, "unit": "mL"},
      {"measurement": "Volume of urine", "setting": "Rattus norvegicus [4]", "result": 13.1, "unit": "mL"},
      {"measurement": "Uterotonic activity", "setting": "Rattus norvegicus [5]", "result": 0.8, "unit": "IU mg-1"},
      {"measurement": "Uterotonic activity", "setting": "Rattus norvegicus [6]", "result": 0.8, "unit": "IU mg-1"},
      {"measurement": "Pressor response", "setting": "Rattus norvegicus [7]", "result": 0, "unit": "IU mg-1"}
    ]},
    {"molecule": "CC[C@H](C)[C@@H]1NC(=O)[C@H](Cc2ccc(O)cc2)NC(=O)[C@@H](N)CSSC[C@@H](C(=O)N2CCC[C@H]2C(=O)N[C@@H](CC(C)C)C(=O)NCC(N)=O)NC(=O)[C@H](CC(N)=O)NC(=O)[C@H](CCC(N)=O)NC1=O", "note": "[OXYTOCIN]", "values": [
      {"measurement": "T1/2", "setting": "Rattus norvegicus [9]", "result": 2.97, "unit": "h"},
      {"measurement": "K", "setting": "Rattus norvegicus [10]", "result": 202, "unit": "µmol"},
      {"measurement": "K", "setting": "Rattus norvegicus [11]", "result": 287, "unit": "µmol"},
      {"measurement": "Antidiuretic activity", "setting": "Rattus norvegicus [8]", "result": 100, "unit": "%"},
      {"measurement": "Na", "setting": "Rattus norvegicus [1]", "result": 563, "unit": "µmol"},
      {"measurement": "Na", "setting": "Rattus norvegicus [2]", "result": 773, "unit": "µmol"},
      {"measurement": "Volume of urine", "setting": "Rattus norvegicus [12]", "result": 4.8, "unit": "mL"},
      {"measurement": "Volume of urine", "setting": "Rattus norvegicus [4]", "result": 11.3, "unit": "mL"},
      {"measurement": "Uterotonic activity", "setting": "Rattus norvegicus [5]", "result": 450, "unit": "IU mg-1"},
      {"measurement": "Uterotonic activity", "setting": "Rattus norvegicus [6]", "result": 450, "unit": "IU mg-1"},
      {"measurement": "Pressor response", "setting": "Rattus norvegicus [7]", "result": 4.5, "unit": "IU mg-1"},
      {"measurement": "Antidiuretic activity", "setting": "Rattus norvegicus [13]", "result": 5, "unit": "IU mg-1"}
    ]},
    {"molecule": "CC[C@@H](C)[C@H]1NC(=O)[C@H](Cc2ccc(O)cc2)NC(=O)[C@@H](N)CSSC[C@@H](C(=O)N2CCC[C@@H]2C(=O)N[C@@H](CC(C)C)C(=O)NCC(N)=O)NC(=O)[C@H](CC(N)=O)NC(=O)[C@@H](CCC(N)=O)NC(=O)[C@H]([C@@H](C)CC)NC(=O)[C@@H](Cc2ccc(O)cc2)NC(=O)[C@H](N)CSSC[C@H](C(=O)N2CCC[C@H]2C(=O)N[C@H](CC(C)C)C(=O)NCC(N)=O)NC(=O)[C@@H](CC(N)=O)NC(=O)[C@H](CCC(N)=O)NC1=O", "values": [
      {"measurement": "T1/2", "setting": "Rattus norvegicus [9]", "result": 3.47, "unit": "h"},
      {"measurement": "K", "setting": "Rattus norvegicus [11]", "result": 231, "unit": "µmol"}
    ]},
    {"molecule": "CC[C@@H](C)[C@H]1NC(=O)CC2(CCCCC2)SSC[C@@H](C(=O)N2CCC[C@@H]2C(=O)N[C@@H](CC(C)C)C(=O)NCC(N)=O)NC(=O)[C@H](CC(N)=O)NC(=O)[C@H](CCC(N)=O)NC(=O)[C@H]([C@@H](C)CC)NC(=O)[C@H](Cc2ccc(O)cc2)NC(=O)[C@@H](N)CSSC[C@H](C(=O)N2CCC[C@@H]2C(=O)N[C@H](CCCN=C(N)N)C(=O)NCC(N)=O)NC(=O)[C@@H](CC(N)=O)NC(=O)[C@@H]([C@H](C)CC)NC(=O)[C@@H](Cc2ccccc2)NC1=O", "values": [
      {"measurement": "T1/2", "setting": "Rattus norvegicus [9]", "result": 0.817, "unit": "h"},
      {"measurement": "K", "setting": "Rattus norvegicus [10]", "result": 200, "unit": "µmol"},
      {"measurement": "K", "setting": "Rattus norvegicus [11]", "result": 123, "unit": "µmol"}
    ]},
    {"molecule": "CC[C@H](C)[C@@H]1NC(=O)CC2(CCCCC2)SSC[C@H](N)C(=O)N[C@@H](Cc2ccc(O)cc2)C(=O)N[C@@H]([C@@H](C)CC)C(=O)N[C@@H](CCC(N)=O)C(=O)N[C@@H](CC(N)=O)C(=O)N[C@H](C(=O)N2CCC[C@@H]2C(=O)N[C@@H](CC(C)C)C(=O)NCC(N)=O)CSSC[C@@H](C(=O)N2CCC[C@H]2C(=O)N[C@@H](CCCN=C(N)N)C(=O)NCC(N)=O)NC(=O)[C@H](CC(N)=O)NC(=O)[C@H]([C@@H](C)CC)NC(=O)[C@H](Cc2ccccc2)NC1=O", "values": [
      {"measurement": "T1/2", "setting": "Rattus norvegicus [9]", "result": 0.7, "unit": "h"},
      {"measurement": "K", "setting": "Rattus norvegicus [10]", "result": 217, "unit": "µmol"},
      {"measurement": "K", "setting": "Rattus norvegicus [11]", "result": 162, "unit": "µmol"}
    ]}
  ]
}
